Assay results: ChEMBL document CHEMBL4699542, “Design and synthesis of novel methoxypyridine-derived gamma-secretase modulators” (Bioorg Med Chem, 2020)
In brackets after ≈: the same amount, converted by molar mass.

Assays:
Cytochrome P450 2C9 = Cytochrome P450 2C9 (Homo sapiens, UniProt P11712); assay: Inhibition of recombinant CYP2C9 (unknown origin) by fluorescence-based assay; type: ADME
Summary of the method: (§1)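 Recombinant CYP isoforms (five tested) screened for inhibition in fluorescence-based assays; IC50 in μM.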

[1] = Metabolic stability in rat liver microsomes assessed as parent compound remaining at 1 uM incubated for 30 mins; type: ADME, Microsome; details: 0.5 h
Summary of the method: (§2)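 Test compound at 1 μM incubated 30 min with human, rat or mouse liver microsomes (1 mg/mL); parent remaining expressed as %.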

[2] = Kinetic aqueous solubility of the compound in pH 7.4 PBS buffer by UV/Visible absorbance analysis; type: physicochemical; details: read-out: Kinetic_solubility
Summary of the method: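 Kinetic solubility determined in PBS at pH 7.4 by UV/Vis absorbance, reported in μM.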

Cytochrome P450 3A4 = Cytochrome P450 3A4 (Homo sapiens, UniProt P08684); assay: Inhibition of recombinant CYP3A4 (unknown origin) by fluorescence-based assay; type: ADME
[3] = Apparent permeability from apical to basolateral membrane in MDCK-MDR1 cells; type: ADME, cell-based, Canis lupus familiaris; details: dog
Summary of the method: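 Apical-to-basolateral apparent permeability (×10⁻⁶ cm/s) measured across MDR1-MDCK cell monolayers.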

Cytochrome P450 2C19 = Cytochrome P450 2C19 (Homo sapiens, UniProt P33261); assay: Inhibition of recombinant CYP2C19 (unknown origin) by fluorescence-based assay; type: ADME; summary of the method: as §1
[4] = Metabolic stability in mouse liver microsomes assessed as parent compound remaining at 1 uM incubated for 30 mins; type: ADME, Microsome; details: 0.5 h; summary of the method: as §2
Cytochrome P450 1A2 = target: T1, Cytochrome P450 1A2 (Homo sapiens, UniProt P05177); assay: Inhibition of recombinant CYP1A2 (unknown origin) by fluorescence-based assay; type: ADME; summary of the method: as §1
T1 sequence (P05177 whole entry): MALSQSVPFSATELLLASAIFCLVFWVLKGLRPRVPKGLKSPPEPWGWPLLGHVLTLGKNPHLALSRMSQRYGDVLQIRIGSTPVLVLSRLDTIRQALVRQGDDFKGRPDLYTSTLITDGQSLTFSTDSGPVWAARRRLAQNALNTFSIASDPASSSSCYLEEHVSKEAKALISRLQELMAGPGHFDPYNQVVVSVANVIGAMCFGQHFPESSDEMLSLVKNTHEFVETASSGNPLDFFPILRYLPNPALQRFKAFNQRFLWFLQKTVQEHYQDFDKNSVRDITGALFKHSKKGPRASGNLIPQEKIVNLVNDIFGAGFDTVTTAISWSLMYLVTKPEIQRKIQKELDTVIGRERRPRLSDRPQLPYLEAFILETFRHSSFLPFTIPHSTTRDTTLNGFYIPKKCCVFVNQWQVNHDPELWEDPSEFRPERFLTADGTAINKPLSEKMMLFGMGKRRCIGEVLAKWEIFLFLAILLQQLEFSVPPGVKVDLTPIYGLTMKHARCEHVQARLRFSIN

Cytochrome P450 2D6 = Cytochrome P450 2D6 (Homo sapiens, UniProt P10635); assay: Inhibition of recombinant CYP2D6 (unknown origin) by fluorescence-based assay; type: ADME; summary of the method: as §1
[5] = Metabolic stability in human liver microsomes assessed as parent compound remaining at 1 uM incubated for 30 mins; type: ADME, Microsome; details: microsomes, 0.5 h, 1 µM; summary of the method: as §2
Gamma-secretase = assay: Modulation of gamma secretase in human SH-SY5Y cells overexpressing wild type APP751 assessed as inhibition of amyloid beta (35 to 42 residues) formation incubated for overnight by ELISA; type: cell-based
Summary of the method: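 SHSY5Y-APP751 cells plated at 75K/well and incubated overnight at 37 °C, then treated 24 h over 10 concentrations ([…]–10 μM, 1:3.16 steps, in duplicate). Medium Aβ42 measured by sandwich ELISA (Aβ35–42 capture, AP-conjugated Aβ1–12 detection, CDP-Star luminescence) against an Aβ42 standard curve.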

[6] = target: Voltage-gated inwardly rectifying potassium channel KCNH2 (Homo sapiens, UniProt Q12809); assay: Inhibition of human ERG expressed in HEK293 cells by patch clamp assay; type: cell-based
[7] = Cmax in CD-1 mouse at 1 mg/kg, iv administered as single dose measured up to 24 hrs; type: ADME, organism-based; parameters: route intravenous, dose 1 mg/kg, time <=24; details: in vivo
Summary of the method: (§3)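 Male CD-1 mice, 6–8 weeks old, single dose by tail vein (1 mg/kg, 3% NMP/45% PEG300/12% ethanol/40% water) or oral gavage (5 mg/kg, 5% NMP/95% PEG300). Retro-orbital plasma sampled 0.083 (iv only) to 24 h, n=3/timepoint, and analysed by HPLC/MS/MS. Non-compartmental analysis. Half-life taken from the terminal phase using ≥3 non-zero points after Tmax.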

[8] = AUC infinity in CD-1 mouse at 1 mg/kg, iv administered as single dose measured up to 24 hrs; type: ADME, organism-based; parameters: route intravenous, dose 1 mg/kg, time <=24; details: in vivo; summary of the method: as §3
[9] = Oral bioavailability in CD-1 mouse at 5 mg/kg administered as single dose measured up to 24 hrs; type: ADME, organism-based; details: in vivo
Summary of the method: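 CD-1 mouse PK after single iv (1 mg/kg) and oral gavage (5 mg/kg) dosing, with plasma sampled to 24 h (n=3/timepoint) and measured by HPLC/MS/MS. F(%) = (AUC0-inf po × Dose iv)/(AUC0-inf iv × Dose po) × 100.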

[10] = Ratio of drug concentration in CD-1 mouse brain to plasma at 0.4 mg/kg, iv measured after 1 hr; type: ADME, organism-based
[11] = Cmax in CD-1 mouse at 5 mg/kg, po administered as single dose measured up to 24 hrs; type: ADME, organism-based; parameters: route oral, dose 5 mg/kg, time <=24; details: in vivo; summary of the method: as §3
[12] = AUClast in CD-1 mouse at 5 mg/kg, po administered as single dose measured up to 24 hrs; type: ADME, organism-based; parameters: route oral, dose 5 mg/kg, time <=24; details: in vivo; summary of the method: as §3
[13] = Ratio of drug concentration in CD-1 mouse brain to plasma at 5 mg/kg, po measured after 1 hr; type: ADME, organism-based
Summary of the method: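 Male CD-1 mice dosed once iv (1 mg/kg) or by oral gavage (5 mg/kg). Brain and plasma collected 1 h post dose (n=3/timepoint). Drug levels by HPLC/MS/MS; brain/plasma ratio calculated from these levels.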

[14] = Half life in CD-1 mouse at 1 mg/kg, iv administered as single dose measured up to 24 hrs; type: ADME, organism-based; details: mouse, in vivo, 1 mg/kg, 24 h; summary of the method: as §3
[15] = AUC infinity in CD-1 mouse at 5 mg/kg, po administered as single dose measured up to 24 hrs; type: ADME, organism-based; parameters: route oral, dose 5 mg/kg, time <=24; details: in vivo; summary of the method: as §3
[16] = AUClast in CD-1 mouse at 1 mg/kg, iv administered as single dose measured up to 24 hrs; type: ADME, organism-based; parameters: route intravenous, dose 1 mg/kg, time <=24; details: in vivo; summary of the method: as §3
[17] = Tmax in CD-1 mouse at 5 mg/kg, po administered as single dose measured up to 24 hrs; type: ADME, organism-based; details: in vivo
Summary of the method: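 Male CD-1 mice, 6–8 weeks old, single oral gavage dose in 5% NMP/95% PEG300. Plasma (K3EDTA, retro-orbital, under isoflurane) taken at 0.25, 0.5, 1, 2, 4, 8 and 24 h, n=3/timepoint, analysed by HPLC/MS/MS. Non-compartmental extravascular analysis (Model 200); Tmax taken directly from the data.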

[18] = Volume of distribution at steady state in CD-1 mouse at 1 mg/kg, iv administered as single dose measured up to 24 hrs; type: ADME, organism-based; details: in vivo
Summary of the method: (§4)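 Male CD-1 mice, 6–8 weeks old, single tail-vein dose in 3% NMP/45% PEG300/12% ethanol/40% sterile water. Retro-orbital plasma (K3EDTA) taken at 0.083, 0.25, 0.5, 1, 2, 4, 8 and 24 h, n=3/timepoint, analysed by HPLC/MS/MS. Non-compartmental analysis (Model 201, uniform weighting); Tmax read directly from the data.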

[19] = Tmax in CD-1 mouse at 1 mg/kg, iv administered as single dose measured up to 24 hrs; type: ADME, organism-based; details: in vivo; summary of the method: as §4
[20] = Efflux ratio of apparent permeability from basolateral to apical membrane over apical to basolateral membrane in MDCK-MDR1 cells; type: ADME, cell-based, Canis lupus familiaris; details: dog
Summary of the method: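 Calculated as B-A/A-B apparent permeability ratio across MDR1-MDCK cell monolayers; A-B permeability expressed as ×10⁻⁶ cm/s.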

Cytochrome P450 2D6, sequence (P10635 whole entry): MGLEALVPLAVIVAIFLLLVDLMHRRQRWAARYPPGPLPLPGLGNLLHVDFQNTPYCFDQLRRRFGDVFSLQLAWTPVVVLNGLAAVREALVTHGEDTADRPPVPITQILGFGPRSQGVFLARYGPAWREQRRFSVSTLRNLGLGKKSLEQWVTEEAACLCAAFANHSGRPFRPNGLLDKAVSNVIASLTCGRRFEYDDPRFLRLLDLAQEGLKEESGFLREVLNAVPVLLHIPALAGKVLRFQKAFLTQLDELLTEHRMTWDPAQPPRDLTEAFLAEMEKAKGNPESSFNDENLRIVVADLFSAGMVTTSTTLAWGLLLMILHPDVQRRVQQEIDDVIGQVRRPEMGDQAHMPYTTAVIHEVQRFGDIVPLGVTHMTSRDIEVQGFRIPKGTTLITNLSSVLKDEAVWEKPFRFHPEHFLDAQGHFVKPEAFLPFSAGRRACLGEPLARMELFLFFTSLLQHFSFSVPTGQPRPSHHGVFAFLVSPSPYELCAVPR
Cytochrome P450 2C19, sequence (P33261 whole entry): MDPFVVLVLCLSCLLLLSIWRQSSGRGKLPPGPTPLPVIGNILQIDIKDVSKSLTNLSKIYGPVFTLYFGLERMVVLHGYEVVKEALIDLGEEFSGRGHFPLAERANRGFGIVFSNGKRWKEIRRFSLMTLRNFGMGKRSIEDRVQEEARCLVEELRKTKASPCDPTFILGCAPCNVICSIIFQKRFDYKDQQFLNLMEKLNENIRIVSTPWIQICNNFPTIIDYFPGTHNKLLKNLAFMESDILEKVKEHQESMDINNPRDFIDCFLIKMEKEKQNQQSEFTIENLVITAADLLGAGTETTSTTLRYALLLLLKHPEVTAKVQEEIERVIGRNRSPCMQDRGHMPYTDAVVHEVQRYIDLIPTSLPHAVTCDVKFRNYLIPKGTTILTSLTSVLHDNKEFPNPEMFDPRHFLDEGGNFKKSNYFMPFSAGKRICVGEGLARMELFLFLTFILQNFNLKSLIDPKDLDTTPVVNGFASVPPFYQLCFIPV
Cytochrome P450 2C9, sequence (P11712 whole entry, canonical isoform): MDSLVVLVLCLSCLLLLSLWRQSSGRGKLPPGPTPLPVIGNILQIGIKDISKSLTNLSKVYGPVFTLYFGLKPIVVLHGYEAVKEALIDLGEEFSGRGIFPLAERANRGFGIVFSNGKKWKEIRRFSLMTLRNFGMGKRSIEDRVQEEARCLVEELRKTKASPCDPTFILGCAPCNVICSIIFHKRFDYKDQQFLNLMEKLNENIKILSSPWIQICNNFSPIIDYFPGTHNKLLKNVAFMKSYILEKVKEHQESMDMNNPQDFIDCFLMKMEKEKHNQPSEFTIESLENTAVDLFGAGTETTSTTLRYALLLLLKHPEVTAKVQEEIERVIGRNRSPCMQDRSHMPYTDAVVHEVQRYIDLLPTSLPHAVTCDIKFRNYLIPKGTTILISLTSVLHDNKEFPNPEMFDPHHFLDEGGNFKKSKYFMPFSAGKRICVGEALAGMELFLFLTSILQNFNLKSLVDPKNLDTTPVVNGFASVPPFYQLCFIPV
Cytochrome P450 3A4, sequence (P08684 whole entry): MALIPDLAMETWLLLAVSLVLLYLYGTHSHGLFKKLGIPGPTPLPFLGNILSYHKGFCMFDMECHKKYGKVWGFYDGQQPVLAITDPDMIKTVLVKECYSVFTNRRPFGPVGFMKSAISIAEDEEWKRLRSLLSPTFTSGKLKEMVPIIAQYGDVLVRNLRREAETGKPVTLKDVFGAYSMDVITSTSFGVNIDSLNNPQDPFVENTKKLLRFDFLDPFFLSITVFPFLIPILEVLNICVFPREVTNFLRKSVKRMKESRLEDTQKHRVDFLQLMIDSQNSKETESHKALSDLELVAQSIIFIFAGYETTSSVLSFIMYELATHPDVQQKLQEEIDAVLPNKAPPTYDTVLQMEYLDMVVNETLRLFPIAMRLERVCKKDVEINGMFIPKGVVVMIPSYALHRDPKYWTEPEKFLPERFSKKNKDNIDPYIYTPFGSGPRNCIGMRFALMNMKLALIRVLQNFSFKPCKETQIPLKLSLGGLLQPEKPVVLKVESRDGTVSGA
Voltage-gated inwardly rectifying potassium channel KCNH2, sequence (Q12809 whole entry): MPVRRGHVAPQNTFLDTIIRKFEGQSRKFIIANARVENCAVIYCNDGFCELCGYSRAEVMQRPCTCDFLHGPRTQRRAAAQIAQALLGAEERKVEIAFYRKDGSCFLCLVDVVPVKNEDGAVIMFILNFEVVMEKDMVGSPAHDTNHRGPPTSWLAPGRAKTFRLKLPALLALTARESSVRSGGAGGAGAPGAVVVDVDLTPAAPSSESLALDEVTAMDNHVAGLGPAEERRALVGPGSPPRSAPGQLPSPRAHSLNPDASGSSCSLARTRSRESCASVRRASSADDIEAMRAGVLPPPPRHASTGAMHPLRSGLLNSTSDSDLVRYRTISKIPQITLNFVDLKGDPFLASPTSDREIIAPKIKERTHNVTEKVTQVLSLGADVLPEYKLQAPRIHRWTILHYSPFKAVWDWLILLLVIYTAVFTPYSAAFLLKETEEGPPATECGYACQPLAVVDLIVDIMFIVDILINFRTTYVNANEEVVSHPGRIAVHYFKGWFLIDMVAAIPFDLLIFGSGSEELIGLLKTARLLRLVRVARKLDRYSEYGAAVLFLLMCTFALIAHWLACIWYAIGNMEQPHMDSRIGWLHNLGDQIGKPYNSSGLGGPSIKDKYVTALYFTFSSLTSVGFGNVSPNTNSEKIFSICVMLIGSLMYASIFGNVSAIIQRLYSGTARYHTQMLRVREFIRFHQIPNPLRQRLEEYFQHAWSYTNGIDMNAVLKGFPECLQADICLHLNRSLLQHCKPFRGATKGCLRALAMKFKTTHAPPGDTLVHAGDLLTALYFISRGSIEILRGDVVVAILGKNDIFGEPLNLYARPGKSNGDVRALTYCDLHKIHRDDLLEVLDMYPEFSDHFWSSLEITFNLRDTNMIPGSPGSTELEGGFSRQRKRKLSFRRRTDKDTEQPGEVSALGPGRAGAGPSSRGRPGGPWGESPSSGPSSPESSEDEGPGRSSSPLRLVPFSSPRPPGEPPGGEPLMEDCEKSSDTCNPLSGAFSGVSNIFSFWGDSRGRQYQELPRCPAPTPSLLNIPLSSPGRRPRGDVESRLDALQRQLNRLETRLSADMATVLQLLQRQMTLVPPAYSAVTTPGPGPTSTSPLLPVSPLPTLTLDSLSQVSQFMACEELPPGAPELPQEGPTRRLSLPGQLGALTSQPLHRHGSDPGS

SMILES | IC50 (Cytochrome P450 2C9) [µM] | Stabilty [1] [%] | solubility kinetic [2] [µM] | IC50 (Cytochrome P450 3A4) [µM] | Papp [3] | IC50 (Cytochrome P450 2C19) [µM] | Stabilty [4] [%] | IC50 (Cytochrome P450 1A2) [µM] | IC50 (Cytochrome P450 2D6) [µM] | Stabilty [5] [%] | IC50 (Gamma-secretase) [nM] | IC50 [6] [µM] | other results
COc1nc(-c2csc(Nc3c4c(nn3CC(F)(F)F)CCC4)n2)ccc1-n1cnc(C)c1 | 11 | 72 | 22 (≈ 10.5 µg/mL) | 1.4 | 17.6 10^-6 cm/s | 7.1 | 46 | 27 | > 100 | 66 | 36 |  | 
COc1nc(-c2csc(Nc3c4c(nn3CCO)CCCC4)n2)ccc1-n1cnc(C)c1 | > 100 | 78 | 31 (≈ 14 µg/mL) | 30 | 18 10^-6 cm/s | 76 | 58 | > 100 | > 100 | 40 | 144 | 2.63 | 
CCn1nc(C(F)(F)F)cc1Nc1nc(-c2ccc(-n3cnc(C)c3)c(OC)n2)cs1 | 47 | 96 | 15 (≈ 6.74 µg/mL) | 5.3 | 23.3 10^-6 cm/s | 12 | 71 | 9.1 | > 100 | 84 | 58 |  | Cmax [7]: 359 ng/mL; AUC [8]: 623 ng·h/mL; F [9]: 76%; BPR [10]: 0.73; Cmax [11]: 470 ng/mL; AUClast [12]: 1727 ng·h/mL; BPR [13]: 0.62; t1/2 [14]: 1.6 h; AUC [15]: 2369 ng·h/mL; AUClast [16]: 605 ng·h/mL; Tmax [17]: 1 h; Vdss [18]: 3640 mL/kg; Tmax [19]: 4.98 min
COc1nc(-c2csc(Nc3c4c(nn3CCO)CCC4)n2)ccc1-n1cnc(C)c1 | 50 | 86 | 29 (≈ 12.7 µg/mL) | < 0.05 |  | 9.2 | 73 | > 100 | > 100 | 42 | 75 |  | 
COc1nc(-c2csc(Nc3c4c(nn3C(C)(C)C)CCCC4)n2)ccc1-n1cnc(C)c1 | 47 | 63 | 34 (≈ 15.8 µg/mL) | 5.3 | 14.8 10^-6 cm/s | 12 | 23 | 9.1 | > 100 | 19 | 71 | 7.18 | Ratio [20]: 0.9
